Source: ChEMBL document CHEMBL3739289, “Discovery, synthesis and structure-activity analysis of symmetrical 2,7-disubstituted fluorenones as urea transporter inhibitors” (Medchemcomm, 2015)
Active and inactive are the calls of the source. The rule behind the calls is not given here.

What was measured:
Urea transporter 1 = molecular target: T1, Urea transporter 1 (Rattus norvegicus, UniProt P97689); assay: Inhibition of UT-B in rat whole blood after 15 mins by RBC lysis assay; type: tissue-based
T1 sequence (P97689 whole entry): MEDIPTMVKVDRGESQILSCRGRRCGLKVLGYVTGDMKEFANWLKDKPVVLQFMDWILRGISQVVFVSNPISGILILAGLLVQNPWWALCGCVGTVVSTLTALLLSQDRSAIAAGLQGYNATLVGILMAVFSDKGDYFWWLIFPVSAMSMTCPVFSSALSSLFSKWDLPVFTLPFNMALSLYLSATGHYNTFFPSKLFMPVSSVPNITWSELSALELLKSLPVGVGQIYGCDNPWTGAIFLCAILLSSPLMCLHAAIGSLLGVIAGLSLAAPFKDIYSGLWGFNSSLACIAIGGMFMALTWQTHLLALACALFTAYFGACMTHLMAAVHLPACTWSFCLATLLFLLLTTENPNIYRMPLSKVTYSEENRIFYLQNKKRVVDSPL
How it was run: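 Whole rat blood diluted to ~1.5% hematocrit in PBS with 1.25 M acetamide. Erythrocytes exposed to compound for 15 min, then rapidly mixed with PBS. Lysis read as absorbance at 710 nm; % inhibition calculated relative to negative and positive controls.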

Urea transporter 2 = molecular target: T2, Urea transporter 2 (Rattus norvegicus, UniProt Q62668); assay: Inhibition of rat UT-A1 expressed in MDCK-UT-A1-AQP1-YFP cells after 15 mins by fluorescence assay; type: cell-based
T2 sequence (Q62668 whole entry): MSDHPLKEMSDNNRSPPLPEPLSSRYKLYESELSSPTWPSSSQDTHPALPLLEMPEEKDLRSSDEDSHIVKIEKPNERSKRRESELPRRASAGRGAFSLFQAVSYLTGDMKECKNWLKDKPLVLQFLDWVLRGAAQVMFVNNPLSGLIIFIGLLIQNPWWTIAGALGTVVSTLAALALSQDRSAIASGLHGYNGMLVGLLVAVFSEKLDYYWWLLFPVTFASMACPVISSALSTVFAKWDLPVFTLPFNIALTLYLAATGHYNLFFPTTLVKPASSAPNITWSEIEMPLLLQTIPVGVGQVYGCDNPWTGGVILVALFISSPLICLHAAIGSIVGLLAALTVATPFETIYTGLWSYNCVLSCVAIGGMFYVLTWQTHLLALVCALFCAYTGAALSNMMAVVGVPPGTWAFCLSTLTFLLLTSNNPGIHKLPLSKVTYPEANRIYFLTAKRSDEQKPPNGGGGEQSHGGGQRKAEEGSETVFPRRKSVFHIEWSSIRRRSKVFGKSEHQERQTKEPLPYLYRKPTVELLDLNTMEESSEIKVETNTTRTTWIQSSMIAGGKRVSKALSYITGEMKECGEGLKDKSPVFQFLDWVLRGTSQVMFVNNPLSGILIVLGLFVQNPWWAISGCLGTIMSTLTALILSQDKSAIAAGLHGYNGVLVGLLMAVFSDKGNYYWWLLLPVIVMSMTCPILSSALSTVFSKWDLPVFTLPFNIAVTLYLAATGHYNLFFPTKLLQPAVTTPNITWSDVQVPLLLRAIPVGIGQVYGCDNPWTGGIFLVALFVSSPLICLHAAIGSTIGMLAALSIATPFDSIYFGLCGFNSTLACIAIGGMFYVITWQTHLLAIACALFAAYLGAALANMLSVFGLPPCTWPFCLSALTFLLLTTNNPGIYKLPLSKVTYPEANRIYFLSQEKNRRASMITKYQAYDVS

[1] = Drug metabolism in rat liver microsomes assessed as cytochrome P450 monooxygenase-mediated oxidation by LC/MS analysis; type: ADME
How it was run: (§1)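 Compounds incubated with rat liver microsomes plus NADPH for up to 60 min. Parent loss and metabolite appearance followed by LC/MS.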

[2] = Metabolic stability in rat liver microsomes assessed as compound remaining after 15 mins by RP-HPLC analysis in presence of NADPH; type: ADME; details: read-out: Stability; how it was run: as §1
Liver microsome = assay: Drug metabolism in rat liver microsomes assessed as [M+ H-16] formation by LC/MS analysis; type: ADME; details: TDE = time-dependent effect
How it was run: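 Rat liver microsomes incubated with compound in presence of NADPH; disappearance of parent and appearance of metabolite followed by LC/MS over 60 min.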

[3] = molecular target: T3, Urea transporter 2 (Rattus norvegicus) (UniProt Q62668); assay: Inhibition of rat UT-A1 expressed in MDCK-UT-A1-AQP1-YFP cells after 40 secs by fluorescence assay; type: cell-based
T3 sequence (whole entry): T2 sequence (Q62668 whole entry)

[4] = molecular target: T3, Urea transporter 2 (Rattus norvegicus); assay: Non competitive inhibition of rat UT-A1 expressed in MDCK-UT-A1-AQP1-YFP cells at IC50 after 15 mins by fluorescence assay in presence of urea; type: cell-based
[5] = molecular target: T3, Urea transporter 2 (Rattus norvegicus); assay: Reversible inhibition of rat UT-A1 expressed in MDCK-UT-A1-AQP1-YFP cells at IC50 measured 15 mins post compound washout by fluorescence assay; type: cell-based
[6] = Drug level in 1M NaOH treated with compound-18 assessed as compound formation; type: physicochemical

SMILES	IC50 (Urea transporter 1)	IC50 (Urea transporter 2)	further results
CC(=O)Nc1ccc2c(c1)C(O)c1cc(NC(C)=O)ccc1-2	20 µM	> 50 µM	
Nc1ccc2c(c1)C(=O)c1cc(N)ccc1-2	> 50 µM	> 50 µM	
CS(=O)(=O)Nc1ccc2c(c1)C(=O)c1cc(NS(C)(=O)=O)ccc1-2	2.5 µM	1.5 µM	
CS(=O)(=O)Nc1cccc(C(=O)c2cccc(NS(C)(=O)=O)c2)c1	30 µM	> 50 µM	
CC(=O)Nc1cccc(C(=O)c2cccc(NC(C)=O)c2)c1	20 µM	18 µM	Drug metabolism [1]: metabolite_notdetected; remaining at 0.25 h [2]: > 80%
O=C(COCc1ccccc1)Nc1ccc2c(c1)C(=O)c1cc(NC(=O)COCc3ccccc3)ccc1-2	> 50 µM	> 50 µM	
O=C1c2cc([N+](=O)[O-])ccc2-c2ccc([N+](=O)[O-])cc21	> 50 µM	> 50 µM	
COCCOCC(=O)Nc1ccc2c(c1)C(=O)c1cc(NC(=O)COCCOC)ccc1-2	50 µM	> 50 µM	
O=C1c2cc(NC(=O)C(F)(F)F)ccc2-c2ccc(NC(=O)C(F)(F)F)cc21	7.5 µM	10 µM	
CC(=O)Nc1ccc2c(c1)C(=O)c1cc(NC(C)=O)ccc1-2	1.5 µM	1 µM	Drug metabolism (Liver microsome): tde; inhibition [3]: Active; inhibition [4]: Active; Drug metabolism [1]: metabolite_notdetected; inhibition [5]: Active; remaining at 0.25 h [2]: 60%
CC(=O)Nc1ccc2c(c1)C(=NO)c1cc(NC(C)=O)ccc1-2	25 µM	12 µM	Drug metabolism [1]: metabolite_notdetected; remaining at 0.25 h [2]: > 80%
CC(=O)/N=C1\C=CC2=c3ccc(NC(C)=O)cc3=CC2=C1			Drug metabolism [6]: metabolite_detected
O=C1c2cc(N3CCCS3(=O)=O)ccc2-c2ccc(N3CCCS3(=O)=O)cc21	> 50 µM	> 50 µM	
O=C(O)/C=C\C(=O)Nc1ccc2c(c1)C(=O)c1cc(NC(=O)/C=C\C(=O)O)ccc1-2	> 50 µM	30 µM	
O=C(COCc1ccccc1)Nc1cccc(C(=O)c2cccc(NC(=O)COCc3ccccc3)c2)c1	> 50 µM	> 50 µM	
Nc1cccc(C(=O)c2cccc(N)c2)c1	> 50 µM	> 50 µM	
CC(=O)Nc1ccc2c(c1)S(=O)(=O)c1cc(NC(C)=O)ccc1-2	2 µM	15 µM	Drug metabolism [1]: metabolite_notdetected; remaining at 0.25 h [2]: > 80%

Continued, in another order:

IC50 (Urea transporter 1)	IC50 (Urea transporter 2)	SMILES	further results
10 µM	30 µM	O=C(CBr)Nc1ccc2c(c1)C(=O)c1cc(NC(=O)CBr)ccc1-2	
50 µM	18 µM	CC(C)C(=O)Nc1ccc2c(c1)C(=O)c1cc(NC(=O)C(C)C)ccc1-2	
5 µM	15 µM	CCC(=O)Nc1ccc2c(c1)C(=O)c1cc(NC(=O)CC)ccc1-2	
1.2 µM	2 µM	NC(=O)Nc1ccc2c(c1)C(=O)c1cc(NC(N)=O)ccc1-2	
> 50 µM	> 50 µM	CCCC(=O)Nc1ccc2c(c1)C(=O)c1cc(NC(=O)CCC)ccc1-2	
30 µM	20 µM	[N-]=[N+]=NCC(=O)Nc1ccc2c(c1)C(=O)c1cc(NC(=O)CN=[N+]=[N-])ccc1-2	
25 µM	20 µM	O=C(CO)Nc1ccc2c(c1)C(=O)c1cc(NC(=O)CO)ccc1-2	
